Assay results: ChEMBL document CHEMBL1147338, “Production of an anti-allergic triterpene bryonolic acid, by plant cell cultures” (J Nat Prod, 1993)
Activity calls are given as the source filed them. No cut-off for these calls is given here.

What was measured:
Mus musculus [1] = assay: Antiallergic activity in ip dosed ddY mouse assessed as inhibition of passive cutaneous anaphylaxis administered 15 mins before egg albumin challenge; format: functional; details: read-out: ID50 (the source's name)
Summary of the method: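 Passive cutaneous anaphylaxis: anti-egg-albumin antiserum injected into both ears 48 h before iv egg albumin plus Evans Blue. Intraperitoneal dosing 15 min before antigen; dye leakage per ear measured spectrophotometrically after 30 min. ID50 (mg/kg) given as dose giving 50% inhibition.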

Mus musculus [2] = assay: Antiallergic activity in po dosed ddY mouse assessed as inhibition of passive cutaneous anaphylaxis administered 30 mins before egg albumin challenge; format: functional; details: read-out: ID50 (the source's name)
Summary of the method: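 Passive cutaneous anaphylaxis in mice: ear sensitization with anti-egg-albumin antiserum 48 h before iv egg albumin with Evans Blue; oral dosing 30 min before antigen; ear dye leakage read spectrophotometrically 30 min after challenge.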

[3] = target: T1, Aldo-keto reductase family 1 member D1 (Rattus norvegicus) (UniProt P31210); assay: Inhibition of rat liver 3-ketosteroid 5-beta-reductase
T1 sequence (whole entry): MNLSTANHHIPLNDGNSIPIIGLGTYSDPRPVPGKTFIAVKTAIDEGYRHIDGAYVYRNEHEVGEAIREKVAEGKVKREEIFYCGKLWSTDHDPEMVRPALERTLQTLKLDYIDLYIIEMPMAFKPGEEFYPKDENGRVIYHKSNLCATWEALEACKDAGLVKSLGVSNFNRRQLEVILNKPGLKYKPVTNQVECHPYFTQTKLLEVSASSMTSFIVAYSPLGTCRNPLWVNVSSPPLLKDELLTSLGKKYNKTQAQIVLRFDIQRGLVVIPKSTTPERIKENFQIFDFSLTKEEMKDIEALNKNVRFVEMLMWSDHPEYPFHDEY

Mus musculus [4] = assay: Antiallergic activity in ddY mouse assessed as inhibition sheep erythrocytes-induced arthus reaction at 30 mg/kg, po administered 30 mins before induction of arthus reaction; format: functional
Summary of the method: (§1)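 Male ddY mice (4-week-old, 16–18 g) sensitized by iv sheep erythrocytes 19 and 5 days before Arthus reaction, induced by sc sheep erythrocytes into right paw. Oral dosing 30 min before induction; edema scored as right minus left paw thickness, expressed as % inhibition of control.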

Mus musculus [5] = assay: Antiallergic activity in ddY mouse assessed as inhibition picryl chloride-induced contact dermatitis at 30 mg/kg, po administered 3 hrs after picryl chloride challenge measured after 24 hrs
Mus musculus [6] = assay: Antiallergic activity in ddY mouse assessed as inhibition picryl chloride-induced contact dermatitis at 75 mg/kg, po administered 3 hrs after picryl chloride challenge measured after 24 hrs
Mus musculus [7] = assay: Antiallergic activity in ddY mouse assessed as inhibition sheep erythrocytes-induced arthus reaction at 600 mg/kg, po administered 30 mins before induction of arthus reaction; format: functional; summary of the method: as §1
Mus musculus [8] = assay: Antiallergic activity in ddY mouse assessed as inhibition sheep erythrocytes-induced arthus reaction at 300 mg/kg, po administered 30 mins before induction of arthus reaction; format: functional; summary of the method: as §1
Mus musculus [9] = assay: Acute toxicity in ddY mouse at 4 g/kg, po; format: organism-based; details: in vivo, 4000 mg/kg
Summary of the method: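 Mice dosed orally at 4 g/kg; lethality recorded as the read-out for acute toxicity.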

Mus musculus [10] = assay: Antiallergic activity in ddY mouse assessed as inhibition picryl chloride-induced contact dermatitis at 150 mg/kg, po administered 3 hrs after picryl chloride challenge measured after 24 hrs
Mus musculus [11] = assay: Antiallergic activity in ddY mouse assessed as inhibition picryl chloride-induced contact dermatitis at 300 mg/kg, po administered 3 hrs after picryl chloride challenge measured after 24 hrs

Q: With `CC1(C)[C@@H](OC(=O)CCC(=O)[O-])CC[C@]2(C)C3=C(CC[C@@H]12)[C@@]1(C)CC[C@@]2(C)CC[C@@](C)(COC(=O)CCC(=O)[O-])C[C@H]2[C@]1(C)CC3.[K+].[K+]` as the molecule, how does the ED50 (Mus musculus [1]) read?
A: The ED50 was 52.4 mg/kg.

Q: Which ED50 (Mus musculus [2]) does the source give for `CC1(C)[C@@H](OC(=O)c2ccccc2C(=O)[O-])CC[C@]2(C)C3=C(CC[C@@H]12)[C@@]1(C)CC[C@@]2(C)CC[C@@](C)(C(=O)[O-])C[C@H]2[C@]1(C)CC3.[K+].[K+]` here?
A: The ED50 was 172 mg/kg.

Q: What about the ED50 (Mus musculus [1]) of the same molecule?
A: The ED50 was 34.2 mg/kg.

Q: For `CC1(C)[C@@H](O)CC[C@]2(C)C3=C(CC[C@@H]12)[C@@]1(C)CC[C@@]2(C)CC[C@@](C)(C(=O)O)C[C@H]2[C@]1(C)CC3` [BRYONOLIC ACID], which Activity [3] is on record?
A: Its Activity is “inactive”.

Q: What about the ED50 (Mus musculus [1]) of the same molecule?
A: Its ED50 is 376 mg/kg.

Q: Which ED50 (Mus musculus [1]) does the source give for `CC1(C)[C@@H](O)CC[C@]2(C)C3=C(CC[C@@H]12)[C@@]1(C)CC[C@@]2(C)CC[C@@](C)(CO)C[C@H]2[C@]1(C)CC3` here?
A: Its ED50 is 315 mg/kg.

Q: For `CC1(C)[C@@H](OC(=O)CCC(=O)[O-])CC[C@]2(C)C3=CC[C@@]4(C)[C@@H]5C[C@](C)(C(=O)[O-])CC[C@]5(C)CC[C@]4(C)C3=CC[C@@H]12.[K+].[K+]`, which ED50 (Mus musculus [1]) is on record?
A: The ED50 was 92.4 mg/kg.

Q: `CC1(C)[C@@H](OC(=O)CCC(=O)[O-])CC[C@]2(C)C3=C(CC[C@@H]12)[C@@]1(C)CC[C@@]2(C)CC[C@@](C)(CO)C[C@H]2[C@]1(C)CC3.[K+]` was tested. Which ED50 (Mus musculus [1]) did it give?
A: Its ED50 is 50.3 mg/kg.

Q: For `CC1(C)[C@@H](O)CC[C@]2(C)[C@H]3C(=O)C=C4[C@@H]5C[C@@](C)(C(=O)O)CC[C@]5(C)CC[C@@]4(C)[C@]3(C)CC[C@@H]12`, which Activity [3] is on record?
A: The Activity was “Active”.

Q: For `C[C@]12C=CC(=O)C=C1CC[C@@H]1[C@@H]2[C@@H](O)C[C@@]2(C)[C@H]1CC[C@]2(O)C(=O)COC(=O)CCC(=O)O` [PREDNISOLONE HEMISUCCINATE], which inhibition in vivo at 30 mg/kg (Mus musculus [4]) is on record?
A: The inhibition in vivo at 30 mg/kg was 37.4%.

Q: What about the inhibition in vivo at 30 mg/kg (Mus musculus [5]) of the same molecule?
A: Its inhibition in vivo at 30 mg/kg is 41%.

Q: With `CC1(C)[C@@H](OC(=O)c2ccccc2C(=O)[O-])CC[C@]2(C)C3=C(CC[C@@H]12)[C@@]1(C)CC[C@@]2(C)CC[C@@](C)(COC(=O)c4ccccc4C(=O)[O-])C[C@H]2[C@]1(C)CC3.[K+].[K+]` as the molecule, how does the ED50 (Mus musculus [2]) read?
A: Its ED50 is 92.5 mg/kg.

Q: And the ED50 (Mus musculus [1])?
A: The ED50 was 41.4 mg/kg.

Q: With `CC1(C)[C@@H](OC(=O)CCC(=O)[O-])CC[C@]2(C)C3=C(CC[C@@H]12)[C@@]1(C)CC[C@@]2(C)CC[C@@](C)(C(=O)[O-])C[C@H]2[C@]1(C)CC3.[K+].[K+]` as the molecule, how does the ED50 (Mus musculus [2]) read?
A: The ED50 was 63.7 mg/kg.

Q: And the inhibition in vivo at 75 mg/kg (Mus musculus [6])?
A: The inhibition in vivo at 75 mg/kg was 34%.

Q: What about the inhibition in vivo at 600 mg/kg (Mus musculus [7]) of the same molecule?
A: The inhibition in vivo at 600 mg/kg was 62.4%.

Q: And the inhibition in vivo at 300 mg/kg (Mus musculus [8])?
A: Its inhibition in vivo at 300 mg/kg is 35.3%.

Q: And the Activity (Mus musculus [9])?
A: The Activity was “Non-toxic”.

Q: And the inhibition in vivo at 150 mg/kg (Mus musculus [10])?
A: The inhibition in vivo at 150 mg/kg was 40.7%.

Q: And the ED50 (Mus musculus [1])?
A: Its ED50 is 55.3 mg/kg.

Q: What about the inhibition in vivo at 300 mg/kg (Mus musculus [11]) of the same molecule?
A: Its inhibition in vivo at 300 mg/kg is 53%.

Q: For `CC1(C)[C@@H](O)CC[C@]2(C)C3=C(CC[C@@H]12)[C@@]1(C)CC[C@@]2(C)CC[C@@](C)(COC(=O)CCC(=O)[O-])C[C@H]2[C@]1(C)CC3.[K+]`, which ED50 (Mus musculus [1]) is on record?
A: Its ED50 is > 400 mg/kg.

Q: How did the ED50 (Mus musculus [1]) turn out when `COc1ccc(/C=C/C(=O)Nc2ccccc2C(=O)O)cc1OC` [TRANILAST] was run?
A: Its ED50 is 152 mg/kg.
